Results gathered from unrelated publications.
Each line is one published result; the experiments were not run side by side.
Target: Serine/threonine-protein kinase ULK1 (ULK1, Homo sapiens, UniProt O75385)
Read-out: enzyme activity
Mode: inhibitor
One construct used (O75385 1-1050): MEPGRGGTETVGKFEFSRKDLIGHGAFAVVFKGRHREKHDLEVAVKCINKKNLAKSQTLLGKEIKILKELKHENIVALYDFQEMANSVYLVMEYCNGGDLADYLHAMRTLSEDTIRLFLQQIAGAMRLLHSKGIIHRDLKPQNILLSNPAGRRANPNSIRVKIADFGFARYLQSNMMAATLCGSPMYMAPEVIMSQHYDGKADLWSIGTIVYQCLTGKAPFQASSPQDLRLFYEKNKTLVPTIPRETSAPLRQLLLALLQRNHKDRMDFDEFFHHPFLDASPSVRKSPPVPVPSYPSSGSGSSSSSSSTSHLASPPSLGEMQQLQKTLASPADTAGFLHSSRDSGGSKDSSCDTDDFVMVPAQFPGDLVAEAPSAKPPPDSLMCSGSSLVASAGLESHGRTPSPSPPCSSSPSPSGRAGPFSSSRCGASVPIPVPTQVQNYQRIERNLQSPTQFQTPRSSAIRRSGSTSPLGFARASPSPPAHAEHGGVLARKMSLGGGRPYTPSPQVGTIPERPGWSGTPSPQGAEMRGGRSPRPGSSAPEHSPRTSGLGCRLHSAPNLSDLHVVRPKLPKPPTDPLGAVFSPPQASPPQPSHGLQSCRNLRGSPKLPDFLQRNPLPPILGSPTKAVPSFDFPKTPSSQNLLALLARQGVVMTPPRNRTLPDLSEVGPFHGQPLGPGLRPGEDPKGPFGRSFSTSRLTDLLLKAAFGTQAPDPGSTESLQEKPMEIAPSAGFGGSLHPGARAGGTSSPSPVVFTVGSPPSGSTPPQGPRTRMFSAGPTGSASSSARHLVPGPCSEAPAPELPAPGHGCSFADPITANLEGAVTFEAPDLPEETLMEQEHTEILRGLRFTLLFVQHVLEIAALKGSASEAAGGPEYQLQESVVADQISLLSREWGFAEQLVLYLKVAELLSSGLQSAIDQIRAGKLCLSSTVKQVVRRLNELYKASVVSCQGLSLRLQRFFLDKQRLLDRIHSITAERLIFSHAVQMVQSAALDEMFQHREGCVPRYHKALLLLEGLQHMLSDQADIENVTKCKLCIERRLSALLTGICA

| Compound | technique | tested at | remaining activity [%] |
| --- | --- | --- | --- |
| O=C(NCCCNc1nc(Nc2cccc(NC(=O)N3CCCC3)c2)ncc1C1CC1)C1CCC1 | radiometric | 1 µM | 17 |
| COc1cc(Cl)c(C(=O)N[C@@H](CN[C@H]2CC[C@@H](N)CC2)Cc2ccc(C#N)cc2)cc1-c1ccc(CN[C@H](C)c2ccc(C)cc2)o1 |  | 1 µM | 95 |
| COc1cc(Nc2cnc(C#N)c(O[C@H](C)CN(C)C)n2)ncc1-c1cnn(C)c1 | radiometric | 1 µM | 60 |
| Cc1ccc(C(=O)Nc2ccc(CN3CCN(C)CC3)c(C(F)(F)F)c2)cc1C#Cc1cnc2cccnn12 |  | 23.5 nM | 76 |
| Cc1sc(C(=O)NC2COC2)cc1-n1cc(NC(=O)Nc2c(F)cccc2Cl)cn1 |  | 10 µM | 77.3 |
| Cc1nn(CC(F)(F)F)cc1Nc1nccc(NCc2ccc(S(N)(=O)=O)cc2)n1 | radiometric | 1 µM | 99 |
| CC(C)(O)[C@H]1CC[C@H](Nc2ccc3ncc(-c4cccc(C(F)(F)F)c4)n3n2)CC1 |  | 1 µM | 96.2 |
| O=C(Nc1cnn(-c2csc(C(=O)NC3COC3)c2)c1)Nc1c(F)cccc1Cl |  | 5 µM | 93.9 |
